Rad51 HR inh = Rad51 (human) homologous recombination inhibition; Q06609; hRad51 DNA strand exchange, fluorescence dequenching; inhibition, % at 10 µM; hit rate 0.085% among 200,000;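 active means inhibition above 40% at the single screening dose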;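 further: 0% = DMSO control wells and 100% = blanks with heterologous ssDNA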
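Assay system: Human Rad51 nucleoprotein filaments preassembled on unlabelled ssDNA | Reagent: Donor/quencher-labelled 47-bp dsDNA substrate | Doses: One concentration, 10 µM final | Times: 37 °C 15-min filament assembly, 30-min compound preincubation, 15-min exchange | Technique: Fluorescein emission 520 nm, excitation 485 nm | Benchmarks: Plate control and blank wells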
Hck-Nef inh = inhibitors of human Hck kinase activated by Nef. hit rate 0.68% among 220,000. Recombinant Hck-YEEI plus Nef, Z-Lyte FRET kinase assay. P08631. inhibition, % at 20 µM;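 active means Hck-Nef kinase inhibition above about 50%, limit read from the data; inactive means inhibition below that limit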;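 further: 0% = DMSO with Hck plus Nef and 100% = Hck alone without Nef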
H9c2 TAG inh = triacylglycerol accumulation inhibition. H9c2 cells, Nile Red lipid (TAG) fluorescence; cells loaded with 200 µM oleic acid. inhibition, % at 12.5 µM. hit rate 0.66% among 230,000. AID 651582;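 active means pattern-corrected inhibition of lipid staining of at least 50% with the nuclear-stain viability signal not falling by more than 50%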;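 further: 0% = DMSO wells and 100% = triacsin C control wells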
PERK inhibitor = human PERK inhibition, primary cell-based screen | inhibition, % at 5.6 µM | hit rate 0.17% among 220,000 | AID 1416 | CHO PERK-DD fusion, SEAP luminescence translation reporter;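 active means inhibition above the mean inhibition of all tested compounds plus 3 SD, set separately per screening campaign, cut at about 2.9% in these data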;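 further: PERK kinase domain activated by AP20187 dimerizer at 100 nM; 0% = DMSO with dimerizer and 100% = rapamycin at 8.4 µM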
PKD1 kinase inh = blocks activity of human protein kinase D1. PKD1 kinase fluorescence polarization assay. Q15139. hit rate 0.056% among 200,000. inhibition, % (test concentration not listed). AID 797; in the data active means inhibition above about 50%
Target sequence (Q15139 whole entry, looked up): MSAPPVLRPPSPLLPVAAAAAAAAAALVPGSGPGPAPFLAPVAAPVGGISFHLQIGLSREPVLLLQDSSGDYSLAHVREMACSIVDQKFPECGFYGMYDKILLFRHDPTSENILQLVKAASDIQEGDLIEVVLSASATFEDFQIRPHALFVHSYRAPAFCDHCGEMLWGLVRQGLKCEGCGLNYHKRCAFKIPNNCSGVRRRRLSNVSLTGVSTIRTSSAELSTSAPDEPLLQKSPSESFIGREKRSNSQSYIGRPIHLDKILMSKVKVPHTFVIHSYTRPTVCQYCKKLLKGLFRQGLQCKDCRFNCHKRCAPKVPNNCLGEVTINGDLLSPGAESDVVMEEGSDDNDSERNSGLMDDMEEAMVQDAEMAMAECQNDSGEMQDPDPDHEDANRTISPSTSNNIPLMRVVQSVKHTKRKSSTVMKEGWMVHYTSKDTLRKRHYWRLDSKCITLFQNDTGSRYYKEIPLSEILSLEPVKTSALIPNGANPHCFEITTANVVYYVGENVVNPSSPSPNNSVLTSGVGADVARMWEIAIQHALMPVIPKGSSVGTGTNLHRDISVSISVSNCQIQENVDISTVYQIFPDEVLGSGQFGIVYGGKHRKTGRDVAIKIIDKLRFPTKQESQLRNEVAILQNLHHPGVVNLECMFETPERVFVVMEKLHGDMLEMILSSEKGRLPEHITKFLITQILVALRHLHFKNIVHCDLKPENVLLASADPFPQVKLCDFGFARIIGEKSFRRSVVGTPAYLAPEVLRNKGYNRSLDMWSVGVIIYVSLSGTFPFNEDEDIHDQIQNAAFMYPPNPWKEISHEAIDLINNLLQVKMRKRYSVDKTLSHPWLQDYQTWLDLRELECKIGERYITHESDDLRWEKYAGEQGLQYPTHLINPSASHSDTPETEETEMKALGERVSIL
MDM2 E3 inh = blocks human Mdm2 ubiquitin ligase activity. Q00987. hit rate 0.11% among 210,000. signal enhancement, % at 5 µM. cell-based MDM2 ubiquitination luciferase reporter, 2 h; 0 = plate control, 100 = twice control, blank-subtracted;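 active means signal enhancement of 30% or more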;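 further: luminescence tracks abundance of the self-degrading MDM2-luciferase fusion protein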
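Assay system: stable mammalian line carrying autodegrading MDM2–luciferase fusion reporter; amount: 2000 cells seeded into each well; buffer or medium: DMEM; benchmarks: plate control and blank wells; signal: luciferase luminescence; timing: 2 h compound exposure at 37 °C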
Active calls of the source: *; . = not tested or not shown. Only some compounds are listed: those with a hit (about 1.3% of all), similar ones and a draw of the others.

SMILES	Rad51 HR inh	Hck-Nef inh	H9c2 TAG inh	PERK inhibitor	PKD1 kinase inh	MDM2 E3 inh
COc1ccc(S(=O)(=O)NC(=O)C2(C)CCN2C(=O)c2cccc(F)c2)cc1 (stereo unspecified)	.	.	-3	.	.	.
Cc1ccc(NC(=O)Cn2c(O)c(N=NC(=O)c3ccncc3)c3ccccc32)cc1	-4	23	1	1	-6	2
O=C(CN1CCN(c2ncccn2)CC1)N1CCCc2c1c(=O)oc1ccc(O)cc21	8	6	23	1	12	-24
FC(F)(F)c1nnc2ccc(N3CCCC3)nn12	57*	0	35	1	-1	1
CC(C)C[C@H]1CN=C(Nc2ccccc2)N1CC1CCC(C(C)(C)C)CC1 (stereo partly specified)	.	.	59*	.	.	.
Clc1cccc(/C(Cc2nc3ccccc3[nH]2)=N\Nc2ccccc2)c1	1	1	.	0	5	-7
COc1ccc(-c2cc(C(=O)O)c3c(C)nn(-c4ccccn4)c3n2)cc1	-7	0	.	1	-3	-18
Oc1ccc2ccccc2c1N=Nc1ccc(F)cc1	6	25	58*	0	.	-15
O=C(COC(=O)c1ccc(=O)[nH]c1)Nc1cccc(S(=O)(=O)N2CCOCC2)c1	-17	-7	5	2.9*	.	-11
Cc1nc(N2CCCCC2C)c2c(C)c(C(=O)Nc3ccccc3C(F)(F)F)sc2n1 (stereo unspecified)	19	-81	.	1	-1	-6
Oc1cccc(Nc2nc(N3CCOCC3)nc(N3CCOCC3)n2)c1	.	.	107	.	.	.
CN(C)CCn1c2ccccc2c2nc3ccc([N+](=O)[O-])cc3cc21	.	-27	56*	-1	.	-29
COc1cc(Cl)c(NC2=CC(=O)C(=O)c3ccccc32)c(OC)c1	.	.	35	.	.	.
COc1ccc(COc2cc(-c3cccc(OC)c3)nc3ccc(NC(=O)c4ccc(OC)cc4)cc23)cc1	2	-3	57*	-1	-4	.
CSc1cccc(NC(=S)N(CCCN2CCCC2)Cc2cccn2Cc2ccc(Cl)cc2)c1	-4	26	57*	0	-1	-8
CC1(C)COC(c2cccc(C3=NC(C)(C)CO3)n2)=N1	-15	2	.	1	-11	4
COc1ccccc1C1=NOC(COc2ccc3c(C)cc(=O)oc3c2)C1 (stereo unspecified)	-7	-7	59*	-1	.	-2
N=C1C(c2nc3ccccc3[nH]2)=C(O)CN1c1ccccc1	-12	28	6	0	-3	41*
COc1ccc(S(=O)(=O)N2CCCCC2c2cc(C(=O)NCc3ccccc3)no2)cc1 (stereo unspecified)	.	.	-4	.	.	.
CC(C)(C)NC(=O)N1CCN(c2nc(-c3ccccc3)ns2)CC1	6	2	-21	-1	.	-16
C=CCN(c1ccccc1)S(=O)(=O)c1cccc(C(=O)NNC(=O)c2ccccc2O)c1	.	.	0	.	.	.
CC(C)c1cc(NCC2CCCO2)n2c(nc3ccccc32)c1C#N (stereo unspecified)	4	108*	10	-2	0	1
COc1ccc(C(=O)NCc2ccc(Cl)c(Cl)c2)cc1OC	1	3	.	0	3	7
O=C(CCNC(=O)c1ccc([N+](=O)[O-])cc1)NCc1ccccc1	.	.	10	.	.	.
CCN(CC)CCNc1nc2c(c(=O)[nH]c(=O)n2C)n1CC(O)COc1ccc(Cl)cc1Cl (stereo unspecified)	-2	2	.	1	-9	-2
SMILES	Rad51 HR inh	Hck-Nef inh	H9c2 TAG inh	PERK inhibitor	PKD1 kinase inh	MDM2 E3 inh
O=C(O)c1ccccc1CSc1nnc2c(n1)[nH]c1ccccc12	.	-3	-5	3.1*	.	-11
CN(C)S(=O)(=O)c1ccc(C(=O)N2CCN=C2SCc2ccccc2)cc1	39	-14	8	0	6	-26
COC(=O)/C=C/CSC1=N/C(=C/c2ccc(-n3cncn3)cc2)C(=O)N1	3	20	-1	2	7	2
O=C(Nc1nc([C@@H]2O[C@H](CO)[C@@H](O)[C@H](O)[C@H]2O)cs1)NC(c1ccccc1)c1ccccc1	.	.	6	.	.	.
O=C1c2ccccc2C(=O)N1CCc1csc(NNc2nc(CCN3C(=O)c4ccccc4C3=O)cs2)n1	1	69*	12	1	-4	-16
CN(C)CCNc1ccc2ncn3c4ccc(O)cc4c(=O)c1c23	.	.	75*	.	.	.
Cc1ccccc1/C=C1\SC(=S)N(/N=C/c2cc([N+](=O)[O-])ccc2O)C1=O	-3	26	.	1	-4	10
COCCn1c(=N)c(C(=O)NCc2ccco2)cc2c(=O)n3cc(C)ccc3nc21	-6	86*	-13	0	-2	-9
CCCCc1cc(=O)oc2c(CN(C)C)c(O)ccc12	1	83*	34	0	-1	21
CN1CCOCCOCCN(C)C(=O)N2CCOCCOCCN(CCOCC2)C1=O	11	1	.	3.6*	2	-3
COc1ccc(C)cc1NC(=O)CSc1nnc(-c2ccco2)n1N	-9	2	.	0	-1	12
CN(C(=O)c1cccc(COc2ccc(Cl)cc2Cl)c1)c1ccccc1	.	1	.	0	4	46*
CCN(C(=O)Cn1nc(C)c([N+](=O)[O-])c1C)C1CCS(=O)(=O)C1 (stereo unspecified)	.	.	8	.	.	.
COc1ccc(C(CCN2CCCCC2)c2c(OC)cc(OC)c3c(-c4ccccc4)cc(=O)oc23)cc1 (stereo unspecified)	-5	25	44	.	.	-2
O=C(Nc1nc(-c2ccccn2)cs1)c1ccc(Cl)s1	-10	-1	54*	-1	-8	-2
CCCC(=O)Nc1ccc2nc(SCC(=O)N3CCCC3)sc2c1	-5	19	-2	0	1	-2
CC(C)c1cc(NCCN2CCOCC2)n2c(nc3ccccc32)c1C#N	.	.	6	.	.	.
COc1ccc(C(C)=O)cc1CN1C(=O)C(Cc2ccccc2)ON=C1c1ncccc1C (stereo unspecified)	.	.	4	.	.	.
N=c1oc2cc(O)ccc2cc1C(=O)Nc1ccccn1	.	115*	.	0	4	-16
CCc1c(C)c(C#N)c2nc3ccccc3n2c1Cl	-35	4	.	2	11	44*
O=C(Nc1ccc(S(=O)(=O)Nc2ncccn2)cc1)c1ccc2ncsc2c1	-25	-1	8	2.9*	.	-8

Screening data (PubChem BioAssay)
